# Measured values: ChEMBL document CHEMBL1146632, “Styrylheterocycles: a novel class of inhibitors on lipopolysaccharide-Induced nitric oxide production” (Bioorg Med Chem Lett, 2003)
# Columns and labels:
# RAW264.7 [1] = test: Inhibitory activity against nitric oxide production in lipopolysaccharide-activated mouse macrophage RAW264.7 cells; assay type: functional, cell-based
# Outline: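 RAW264.7 cells in phenol-red-free DMEM with 10% FBS were plated at 8×10⁵ cells/mL and grown 24 h. The medium was then renewed, and cells were exposed to LPS with or without test sample for 20 h. Nitrite in the medium, taken as the NO indicator, was measured in triplicate with Griess reagent (0.1% naphthylethylenediamine, 1% sulfanilamide, 5% H₃PO₄). Inhibition was calculated as % of the vehicle-treated control, and IC₅₀ was taken from dose-response curves.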
# RAW264.7 [2] = test: Inhibitory activity of the compound against nitric oxide production in lipopolysaccharide-activated mouse macrophage RAW264.7 cells
IC50 (RAW264.7 [1]) [µM],IC50 (RAW264.7 [2]) [µM],Compound
> 50,–,COc1ccc(/C=C/c2cccs2)cc1
> 50,–,COc1cc(/C=C\c2cccs2)cc(OC)c1
5.3,–,COc1cc(/C=C/c2cccs2)cc(OC)c1OC
> 50,–,COc1ccc(/C=C\c2cccs2)cc1
> 50,–,COc1cc(/C=C/c2cccs2)cc(OC)c1
15.9,–,Oc1ccc(/C=C/c2cc(O)cc(O)c2)cc1 [RESVERATROL]

# The remaining lines, values behind:
Compound,IC50 (RAW264.7 [1]) [µM],IC50 (RAW264.7 [2]) [µM]
COc1cc(/C=C\c2ccsc2)cc(OC)c1OC,5.6,–
COc1cc(/C=C/c2ccco2)cc(OC)c1OC,5.9,–
COc1cc(/C=C/c2ccsc2)cc(OC)c1OC,–,7.8
COc1cc(/C=C\c2ccoc2)cc(OC)c1OC,6.6,–
COc1cc(/C=C/c2ccoc2)cc(OC)c1OC,9.5,–
